Assay outcomes (PubChem)
The list is not random: actives were taken first. Their share in the collection is about 27%.
Rev-RRE block: inhibitors of HIV-1 Rev-RRE RNA interaction | 0.79% of 97,000 active | P05866 | Rev peptide-RRE RNA binding, FRET | inhibition, % at 8 µM;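 active means inhibition above the screen-wide mean plus 3 SD, cut at about 35% in these data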
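Test system – labelled RRE RNA duplex and labelled Rev peptide · Signal – fluorescein-to-Cy5 FRET, 480 nm excitation · Evaluation – % inhibition of FRET ratio versus controls · Benchmarks – DMSO low control, neomycin B high control · Incubation – 5 min RNA-compound premix plus 15 min binding step, 25 °C · Medium – HEPES pH 7.5 salt buffer with EDTA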
CYP2C19 activ: increases human CYP2C19 enzyme activity; P33261; recombinant CYP2C19, luciferin-H EGE luminescence; hits give high values; 0 = fully inhibited enzyme, 1 = untreated enzyme; activation factor at 5 µM; 96,000 tested, under 10 active; AID 1025;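 active means activation factor of at least 2 at 5 µM in the primary screen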
CYP2C19 inhib: inhibitors of human CYP2C19 | AID 778 | inhibition, % at 5 µM | 21% of 96,000 active | CYP2C19 Supersomes, luciferin-H EGE luminescence, 30 min | P33261;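 active means CYP2C19 inhibition above a set limit at 5 µM in the primary screen, cut at about 50% in these data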
Cav3 T inh: human Cav3.2 channel inhibition, primary screen; AID 449739; 4% of 100,000 active; O95180; B-score at 10 µM; Cav3.2-expressing cells, Fluo-4 calcium fluorescence FDSS; hits give low values;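 active means single-dose well whose peak fluorescence ratio is a statistical outlier from its plate by either plate-standardised score or position-corrected B-score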
Target sequence (O95180 whole entry, looked up): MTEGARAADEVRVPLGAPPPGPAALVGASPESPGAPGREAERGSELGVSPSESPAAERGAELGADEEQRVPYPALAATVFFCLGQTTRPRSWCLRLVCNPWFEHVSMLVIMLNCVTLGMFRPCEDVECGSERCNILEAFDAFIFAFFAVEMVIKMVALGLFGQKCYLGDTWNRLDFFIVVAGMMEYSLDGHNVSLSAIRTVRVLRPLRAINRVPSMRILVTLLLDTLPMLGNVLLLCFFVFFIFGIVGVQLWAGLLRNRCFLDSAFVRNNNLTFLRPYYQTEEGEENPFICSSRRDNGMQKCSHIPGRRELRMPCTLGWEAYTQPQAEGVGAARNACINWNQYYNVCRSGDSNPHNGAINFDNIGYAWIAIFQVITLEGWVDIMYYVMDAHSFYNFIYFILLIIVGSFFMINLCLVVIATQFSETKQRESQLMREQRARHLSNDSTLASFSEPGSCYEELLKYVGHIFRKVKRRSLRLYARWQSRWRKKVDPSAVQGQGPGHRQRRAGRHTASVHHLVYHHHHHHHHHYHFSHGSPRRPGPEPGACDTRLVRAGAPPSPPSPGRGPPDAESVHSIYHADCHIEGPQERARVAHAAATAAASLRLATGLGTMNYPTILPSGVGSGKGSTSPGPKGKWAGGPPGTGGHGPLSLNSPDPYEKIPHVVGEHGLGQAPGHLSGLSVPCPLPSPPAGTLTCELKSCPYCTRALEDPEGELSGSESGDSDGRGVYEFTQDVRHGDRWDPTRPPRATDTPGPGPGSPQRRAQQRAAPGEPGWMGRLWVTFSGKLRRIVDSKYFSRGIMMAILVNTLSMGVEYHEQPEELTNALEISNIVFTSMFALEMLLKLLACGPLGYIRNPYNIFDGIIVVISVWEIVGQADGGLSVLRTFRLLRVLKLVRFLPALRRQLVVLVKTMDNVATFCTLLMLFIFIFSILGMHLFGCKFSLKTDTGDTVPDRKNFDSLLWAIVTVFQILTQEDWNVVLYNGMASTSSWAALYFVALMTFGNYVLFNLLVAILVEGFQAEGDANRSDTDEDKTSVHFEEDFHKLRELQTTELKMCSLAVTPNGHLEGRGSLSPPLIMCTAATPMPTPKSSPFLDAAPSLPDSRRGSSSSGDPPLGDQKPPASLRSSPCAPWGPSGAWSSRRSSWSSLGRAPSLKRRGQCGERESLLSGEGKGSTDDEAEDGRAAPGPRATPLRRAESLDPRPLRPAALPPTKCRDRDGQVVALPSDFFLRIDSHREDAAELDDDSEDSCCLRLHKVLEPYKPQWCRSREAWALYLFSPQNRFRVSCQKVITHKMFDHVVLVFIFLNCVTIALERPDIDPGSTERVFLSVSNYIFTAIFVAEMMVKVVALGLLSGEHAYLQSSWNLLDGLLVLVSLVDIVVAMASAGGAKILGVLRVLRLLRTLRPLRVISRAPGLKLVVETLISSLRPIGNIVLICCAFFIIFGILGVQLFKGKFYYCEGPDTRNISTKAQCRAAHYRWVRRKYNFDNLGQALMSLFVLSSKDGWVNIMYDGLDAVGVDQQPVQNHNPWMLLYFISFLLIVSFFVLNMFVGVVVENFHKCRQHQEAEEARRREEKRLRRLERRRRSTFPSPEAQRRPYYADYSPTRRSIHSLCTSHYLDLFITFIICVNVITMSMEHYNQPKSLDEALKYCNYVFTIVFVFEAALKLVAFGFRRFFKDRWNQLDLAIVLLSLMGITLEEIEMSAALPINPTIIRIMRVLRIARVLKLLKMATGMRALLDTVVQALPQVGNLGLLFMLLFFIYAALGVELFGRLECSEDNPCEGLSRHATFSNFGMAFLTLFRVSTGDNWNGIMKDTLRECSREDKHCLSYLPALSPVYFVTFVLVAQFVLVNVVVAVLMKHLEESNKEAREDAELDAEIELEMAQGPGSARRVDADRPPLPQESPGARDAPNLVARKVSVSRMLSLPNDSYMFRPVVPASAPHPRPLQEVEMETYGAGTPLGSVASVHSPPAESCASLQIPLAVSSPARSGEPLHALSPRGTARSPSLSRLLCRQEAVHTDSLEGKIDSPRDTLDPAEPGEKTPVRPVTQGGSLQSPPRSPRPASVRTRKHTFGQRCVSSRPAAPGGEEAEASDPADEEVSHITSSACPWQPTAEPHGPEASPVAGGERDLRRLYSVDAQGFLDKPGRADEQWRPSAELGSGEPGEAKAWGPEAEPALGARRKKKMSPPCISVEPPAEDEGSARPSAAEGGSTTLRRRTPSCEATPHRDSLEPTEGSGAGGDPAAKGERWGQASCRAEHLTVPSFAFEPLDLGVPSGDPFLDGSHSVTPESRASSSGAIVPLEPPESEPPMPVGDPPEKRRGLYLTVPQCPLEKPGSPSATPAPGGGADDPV
CYP2C9 inh: blocks human cytochrome P450 2C9. CYP2C9 Supersomes, luciferin-H conversion, luminescence. inhibition, % at 5 µM. 20% of 96,000 active. AID 777;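 active means blocking of liver enzyme CYP2C9 beyond about 50% at 5 µM, limit read from the data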
CYP2C9 activ: activators of human CYP2C9. P11712. recombinant CYP2C9, luciferin-H conversion, luminescence; hits give high values; factor 1 = untreated enzyme, 0 = blocked. activation factor at 5 µM. 1.4% of 96,000 active;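 active means activation factor of 2 or more for CYP2C9 at a 5 µM dose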
Hits are given with their value; 0 = inactive; - = not tested or not shown; [ ] = dose if it differs, or a comment.

SMILES	Rev-RRE block	CYP2C19 activ	CYP2C19 inhib	Cav3 T inh	CYP2C9 inh	CYP2C9 activ
Clc1ccccc1OCCn1ccnc1	0	0	66	0	74	0
CCC(CO)n1cnnc1-c1ccncc1 (configuration not stated)	0	0	0	0	0	0
CC(C)CNC(=O)c1cc2nc(C3CC3)cc(C(F)(F)F)n2n1	0	-	-	0	-	-
CCOC(=O)C1=C(C)N(CCCCCC(=O)O)C(=O)NC1c1ccccc1OC(=O)c1cccs1 (configuration not stated)	-	-	-	0	-	-
CSc1nsc(SCC(=O)NC2CCCCC2)n1	0	0	96	0	0	0
C=CCc1c(C)nc(SC)nc1Nc1ccc(C)cc1	0	0	0	0	0	0
COc1ccc(NC(=O)CN2CCN(c3ccc(F)cc3)CC2)cc1Cl	0	0	0	0	0	0
O=C(NCc1nc2ccccc2[nH]1)C1=C[C@@H](c2ccc(C(F)(F)F)cc2)C[C@@H](OCc2ccc(CO)cc2)O1	-	-	-	0	-	-
Cc1ccccc1N(C(=O)Cn1nnc2ccccc21)C(C(=O)NCc1ccco1)c1ccncc1 (configuration not stated)	-	0	0	0	0	0
Cc1ccc(CNS(=O)(=O)c2ccc3oc(C(=O)O)c(C)c3c2)cc1	0	0	0	0	67	0
O=S(=O)(c1cccs1)N1CN(Cc2ccccc2)c2nc3ccccc3nc21	0	0	0	0	0	0
C=CCc1ccccc1OCCn1ccnc1	0	0	92	0	85	0
COC(=O)C1=C(C)NC2=C(C(=O)CCC2)C1c1cn(Cc2ccc(Br)cc2)nc1-c1ccccc1 (configuration not stated)	0	0	0	-7.3	86	0
Cc1nonc1NC(=O)OC1CCCCC1	0	0	0	0	0	0
O=C(CSc1nnc(-c2ccc(Cl)cc2Cl)n1C1CCCCC1)N1CCCC1	0	0	0	0	0	0
COc1ccccc1C(=O)Nc1c2c(nn1-c1cccc(C)c1C)CS(=O)(=O)C2	0	0	0	0	0	0
CCOC(=O)c1c(C)[nH]c(C)c1C(=O)CSc1nnc(-c2ccncc2)n1C	0	0	98	-	63	0
COCCCn1c(SCC(=O)N2CCCCC2C)nnc1-c1ccco1 (configuration not stated)	0	0	0	0	0	0
CCCn1nnc(NC(=O)c2cc(Br)ccc2OC)n1	0	0	74	0	0	3.6
CSc1nnc(C2CCCN2)n1C (configuration not stated)	0	0	0	0	0	0
CCOC(=O)N1CCC(N(C(=O)Nc2cccc(OC)c2)C(C)CC)CC1 (configuration not stated)	0	0	55.8	0	0	0
Cc1cc(NC(=O)CC23CC4CC(C2)CC(CC(=O)Nc2cc(C)on2)(C4)C3)no1	0	0	0	0	0	0
CCOc1ccc(C)cc1S(=O)(=O)n1ccc(C)n1	0	0	0	-	0	2.3
CCOC(=O)CCn1c2nc(C)cc(C)c2c(=O)n1-c1ccccc1	0	0	56	0	0	0
CCOC(=O)C(NC(=O)CC)(Nc1nc2c(s1)CCCC2)C(F)(F)F (configuration not stated)	0	-	-	0	-	-
SMILES	Rev-RRE block	CYP2C19 activ	CYP2C19 inhib	Cav3 T inh	CYP2C9 inh	CYP2C9 activ
CCOc1ccc(N(CC(=O)Nc2ccccc2)S(C)(=O)=O)cc1	-	0	88	0	70	0
CC(C)=C(NC(=O)c1ccccc1)C(=O)N1CCOCC1	0	0	0	0	0	0
CCN(CC)C(=O)Cn1cc(/C=C(\C#N)C(=O)N2CCN(c3ccccc3)CC2)c2ccccc21	0	0	71	0	56	0
NC(=O)CSc1nnc(-c2cccs2)n1-c1ccccc1	0	0	0	0	0	0
Cc1c(O)ccc(C(=O)COc2ccccc2F)c1O	0	0	69.2	0	0	0
Cc1cc(NC(=O)CCCSc2nc(-c3ccco3)cc(C(F)(F)F)n2)no1	0	0	0	0	0	0
C/C=C/C(=O)N1CC2(CC(c3cccc(NC(=O)COc4ccc(Cl)cc4)c3)=NO2)C[C@@H]1C(N)=O (some centres not stated)	-	-	-	0	-	-
CCN(CC)S(=O)(=O)c1ccc2oc(C(=O)NCc3ccc(C)cc3)c(C)c2c1	0	0	0	0	51	0
Cn1ccnc1SC(=O)N1c2ccccc2Sc2ccccc21	0	0	84	0	97	0
Clc1ccccc1-c1nn2c(-c3ccncc3)nnc2s1	0	0	78	0	74	0
CCCCN(C)S(=O)(=O)c1ccc(C(=O)Nc2nnc(CSC)o2)cc1	0	0	0	0	85	0
CCOC(=O)c1ccc2c(c1)N(CC)/C(=C\C=C1/SC(=S)N(CC)C1=O)N2CC	133[fluorescence artefact?]	-	-	-	-	-
CC(C)Oc1ccc(N2CC(C(=O)Nc3ccc4c(c3)OCO4)CC2=O)cc1 (configuration not stated)	0	0	0	0	0	0
Cc1ccc(C(=O)N2CCC3(CC2)Oc2ccc(F)cc2C(=O)C32CC(c3cccnc3)=NO2)s1 (configuration not stated)	-	-	-	0	-	-
CCOCC(=O)Nc1nc(-c2ccccc2)c(CC)s1	0	0	0	0	0	0
CC(=O)c1c(C)[nH]c(C(=O)NCCN2CCC(C)CC2)c1C	0	0	0	0	0	0
COc1cc(NC(=S)NN2CCN(C)CC2)cc(OC)c1	0	0	0	0	0	0
CN1CC=C2C(C#N)=C(N)C(C#N)(C#N)C(c3ccsc3)C2C1 (configuration not stated)	56	0	0	0	0	0
O=C(Cn1cc(C(=O)c2ccco2)c2ccccc21)NCc1ccco1	0	0	0	0	0	0
CCOc1c2ccc(C(=O)NCCCCc3ccccc3)cc2nn1CC	0	0	0	0	0	0
COc1ccc(S(=O)(=O)N(CC(=O)N2CCCC2)Cc2ccccc2)cc1	0	0	0	0	0	0
O=C1CC(c2cccc(Cl)c2)C(n2cncn2)C(=O)C1C1NCCc2ccccc21 (configuration not stated)	0	0	0	0	0	0
O=C(c1ccco1)N1CCN(C(c2cccs2)c2nnnn2C2CCCC2)CC1 (configuration not stated)	0	0	55	0	68	0
COc1cc(OC)cc(C(=O)N2CCC(N3CCCCCC3)CC2)c1	0	-	-	0	-	-
CC(=O)Nc1cccc(NC(=O)c2c(-c3c(Cl)cccc3Cl)noc2C)c1	0	0	81.8	0	86.6	0
